ChEMBL document CHEMBL3244172, “Easily hydrolyzable, water-soluble derivatives of (+/-)-alpha-5-[1-(indol-3-yl)ethyl]-2-methylamino-delta2-thiazoline-4-one, a novel antiviral compound” (J Med Chem, 1979)
Active and inactive are the calls of the source. No cut-off for these calls is given here.

Tests used:
[1] = Stability in unbuffered aqueous solutions at pH >6 assessed as compound decarboxylation; assay type: physicochemical
[2] = Stability in unbuffered aqueous solutions at pH >6 assessed as compound hydrolysis; assay type: physicochemical; conditions: unbuffered aqueous solution
[3] = Solubility in water; assay type: physicochemical; conditions: buffer
[4] = system: MDCK; assay: Cytotoxicity against MDCK cells infected with Influenza A virus Port Chalmers/1/73 (H3N2) up to 100 ug/ml after 3 days by carbol fuchsin staining-based assay; assay type: cell-based, Canis lupus familiaris; conditions: dog, 72 h
Procedure, shortened: (§1)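 MDCK monolayers infected with influenza had compound in the agar overlay and were incubated 3 days at 33 °C. Monolayers were stained with carbol fuchsin or neutral red. MCC is the lowest concentration causing morphological cell abnormalities.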

[5] = system: Coxsackievirus B1; assay: Antiviral activity against Coxsackievirus B1 infected in human HeLa cells assessed as plaque reduction up to 100 ug/ml after 42 hrs by agar diffusion method; assay type: functional, organism-based
Procedure, shortened: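 Compound mixed at varying concentrations into the agar overlay above Coxsackie B1-infected HeLa monolayers. Incubated 37 °C for 42 h. PDD50 is the lowest concentration giving ≥50% fewer plaques than untreated controls.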

[6] = system: HeLa; assay: Cytotoxicity against human HeLa cells infected with Coxsackievirus B1 up to 100 ug/ml after 42 hrs by carbol fuchsin staining-based assay; assay type: cell-based
Procedure, shortened: (§2)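 HeLa monolayers infected with Coxsackie B1 under an agar overlay holding varying compound concentrations, incubated 37 °C, 42 h. Monolayers stained with carbol fuchsin or neutral red. MCC is the lowest concentration causing morphological abnormalities.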

[7] = system: Influenza A virus; assay: Antiviral activity against Influenza A virus Port Chalmers/1/73 (H3N2) infected in MDCK cells assessed as plaque reduction up to 100 ug/ml after 3 days by agar diffusion method; assay type: functional, organism-based
Procedure, shortened: (§3)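 Plaque reduction: varying compound concentrations were put in the agar overlay above infected monolayers. Coxsackie B1/HeLa was incubated 42 h at 37 °C; influenza/MDCK 3 days at 33 °C. PDD50 is the lowest concentration giving ≥50% fewer plaques than untreated controls.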

[8] = system: Influenza A virus; assay: Antiviral activity against Influenza A virus Port Chalmers/1/73 (H3N2) infected in MDCK cells assessed as plaque reduction after 3 days by agar diffusion method; assay type: functional; procedure, shortened: as §3
[9] = Cytotoxicity against MDCK cells infected with Influenza A virus Port Chalmers/1/73 (H3N2) after 3 days by carbol fuchsin staining-based assay; assay type: cell-based, Canis lupus familiaris; conditions: dog; procedure, shortened: as §1
[10] = system: Coxsackievirus B1; assay: Antiviral activity against Coxsackievirus B1 infected in human HeLa cells assessed as plaque reduction after 42 hrs by agar diffusion method; assay type: functional; procedure, shortened: as §3
[11] = system: Influenza A virus; assay: Antiviral activity against Influenza A virus Port Chalmers/1/73 (H3N2) infected in MDCK cells at 1 mg/ml by agar diffusion method; assay type: functional; conditions: read-out: DIZ
Procedure, shortened: (§4)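 Agar diffusion: compounds were diluted to 1 mg/mL in Eagle's MEM from stocks of 10 mg/mL in water or 100 mg/mL in DMSO. 0.02 mL went into 6 mm wells cut in the agar overlay above infected monolayers (influenza in MDCK, Coxsackie B1 in HeLa). Read-out was the diameter (mm) of the plaque-free inhibition zone around each well.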

[12] = system: Coxsackievirus B1; assay: Antiviral activity against Coxsackievirus B1 infected in human HeLa cells at 1 mg/ml by agar diffusion method; assay type: functional; conditions: Enterovirus B; read-out: DIZ; procedure, shortened: as §4
[13] = Cytotoxicity against human HeLa cells infected with Coxsackievirus B1 after 42 hrs by carbol fuchsin staining-based assay; assay type: cell-based; procedure, shortened: as §2
[14] = Stability in aqueous solutions at neutral pH; assay type: physicochemical; conditions: buffer
[15] = system: Influenza A virus; assay: (§5) Antiviral activity against Influenza A virus Port Chalmers/1/73 (H3N2) infected in ferret assessed as reduction in viral excretion by measuring hemagglutination units per ml at 13 mg/kg administered intranasally 7 times on day 0 and 9 times on day 1 to day 3 measured on day 4 relative to untreated control; assay type: functional
Procedure, shortened: (§6)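 Ferrets (700–1500 g, groups of three, untreated control group) were infected intranasally on day 0. Unanaesthetized animals received 0.2 mL of a 50 mg/mL solution in distilled water intranasally, from 2 h post-infection, hourly: 7 doses on day 0 and 9 daily on days +1 to +3. Nasal washings were titrated for hemagglutination with 0.5% washed chicken erythrocytes (HAU/mL) on days +2 to +4.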

[16] = system: Influenza A virus; assay: as §5, with “7” for “13”, “3” for “4”; assay type: functional; procedure, shortened: as §6
[17] = system: Mustela putorius furo; assay: Toxicity in ferret infected with Influenza A virus Port Chalmers/1/73 (H3N2) assessed as change in body weight at 7 mg/kg administered intranasally 7 times on day 0 and 9 times on day 1 to day 3 measured after 7 days relative to untreated control; assay type: organism-based; set-up: dose 7 mg/kg; conditions: in vivo, inhaled_or_intranasal, 168 h
Procedure, shortened: (§7)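 Infected ferrets (700–1500 g, groups of three, untreated controls) were dosed intranasally each hour with 0.2 mL of a 50 mg/mL solution in distilled water: 7 doses on day 0 and 9 on days +1 to +3. Body weight was recorded throughout and expressed as % change.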

[18] = system: Influenza A virus; assay: as §5, with “at 7” for “at 13”, “day 2” for “day 3”, “day 2” for “day 4”; assay type: functional; procedure, shortened: as §6
[19] = system: Influenza A virus; assay: as §5, with “14” for “13”, “3” for “4”; assay type: functional; procedure, shortened: as §6
[20] = system: Influenza A virus; assay: as §5, with “day 2” for “day 3”, “day 2” for “day 4”; assay type: functional; procedure, shortened: as §6
[21] = system: Influenza A virus; assay: as §5, with “at 14” for “at 13”, “day 2” for “day 3”, “day 2” for “day 4”; assay type: functional; procedure, shortened: as §6
[22] = system: Influenza A virus; assay: Antiviral activity against Influenza A virus Port Chalmers/1/73 (H3N2) infected in ferret assessed as reduction in rectal temperature at 7 to 14 mg/kg administered intranasally 7 times on day 0 and 9 times on day 1 to day 3 relative to untreated control; assay type: functional; conditions: dose mg/kg 7-14
Procedure, shortened: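 Ferrets (700–1500 g), three per group, infected intranasally on day 0 with influenza A/Port Chalmers/1/73 (H3N2). Dosed 0.2 mL of 50 mg/mL solution in distilled water by intranasal instillation, unanaesthetized, starting 2 h post-infection and repeated hourly. Untreated and ribavirin-treated groups served as controls. Rectal temperature readings >39.5 °C and >40.0 °C were counted on days +1 to +4.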

[23] = system: Influenza A virus; assay: as §5, with “3” for “4”; assay type: functional; procedure, shortened: as §6
[24] = system: Influenza A virus; assay: as §5, with “7” for “13”; assay type: functional; procedure, shortened: as §6
[25] = system: Mustela putorius furo; assay: Toxicity in ferret infected with Influenza A virus Port Chalmers/1/73 (H3N2) assessed as change in body weight at 13 mg/kg administered intranasally 7 times on day 0 and 9 times on day 1 to day 3 measured after 7 days relative to untreated control; assay type: organism-based; set-up: dose 13 mg/kg; conditions: in vivo, inhaled_or_intranasal, 168 h; procedure, shortened: as §7
[26] = system: Influenza A virus; assay: as §5, with “14” for “13”; assay type: functional; procedure, shortened: as §6
[27] = system: Mustela putorius furo; assay: Toxicity in ferret infected with Influenza A virus Port Chalmers/1/73 (H3N2) assessed as change in body weight at 14 mg/kg administered intranasally 7 times on day 0 and 9 times on day 1 to day 3 measured after 7 days relative to untreated control; assay type: organism-based; set-up: dose 14 mg/kg; conditions: in vivo, inhaled_or_intranasal, 168 h; procedure, shortened: as §7

Structure (SMILES) | solubility [3] | PDD50 [8] [µg/mL] | MCC at 72 h [9] [µg/mL] | PDD50 [10] [µg/mL] | zone of inhibition at 1000 µg/mL [11] [mm] | zone of inhibition at 1000 µg/mL [12] [mm] | MCC at 42 h [13] [µg/mL] | also measured
CNC1=NC(=O)C(C(C)c2cn(C(=O)OCC(C)(C)N3CCOCC3)c3ccccc23)S1.Cl (racemic) | soluble | – | – | – | – | – | – | Stability [1]: Unstable; Stability [2]: Unstable
CNC1=NC(=O)C(C(C)c2cn(C(C)=O)c3ccccc23)S1 (racemic) | – | – | – | – | – | – | – | Activity [4]: Non-toxic; Activity [5]: inactive; Activity [6]: Non-toxic; Activity [7]: inactive
CCSC(=O)n1cc(C(C)C2SC(NC)=NC2=O)c2ccccc21 (racemic) | – | – | – | – | – | – | – | Activity [4]: Non-toxic; Activity [5]: inactive; Activity [6]: Non-toxic; Activity [7]: inactive
CNC1=NC(=O)C(C(C)c2cn(C(=O)OC(C)(C)CN(C)C)c3ccccc23)S1.Cl (racemic) | soluble | – | – | – | – | – | – | Stability [1]: Unstable; Stability [2]: Unstable
CNC1=NC(=O)C(C(C)c2cn(C(=O)CCCC(=O)O)c3ccccc23)S1 (racemic) | – | 5 | 100 | 10 | 24 | 20 | > 100 | –
CNC1=NC(=O)C(C(C)c2cn(C(=O)CCCC(=O)[O-])c3ccccc23)S1.[Na+] (racemic) | soluble | – | – | – | – | – | – | Stability [14]: Stable
CNC1=NC(=O)C(C(C)c2c[nH]c3ccccc23)S1 (racemic) | – | 0.5 | 3 | 5 | 30 | 29 | 30 | –
OC(c1ccccc1)c1nc2ccccc2[nH]1 (stereo not given) | – | – | – | 20 | – | 25 | > 100 | –
CNC1=NC(=O)C(C(C)c2cn(C(=O)c3ccccc3C(=O)[O-])c3ccccc23)S1.[Na+] (racemic) | soluble | – | – | – | – | – | – | Stability [14]: Stable
CNC1=NC(=O)C(C(C)c2cn(C(=O)OC(C)(C)CN(C)C)c3ccccc23)S1 (racemic) | – | 0.3 | 3 | 5 | 25 | 21 | 30 | –
NC(=O)c1ncn([C@@H]2O[C@H](CO)[C@@H](O)[C@H]2O)n1 [RIBAVIRIN] | – | 2 | > 100 | – | 30 | – | – | Activity [15]: <4 HAU/ml; Activity [16]: <4 HAU/ml; Activity [17]: -4.5%; Activity [18]: <4 HAU/ml; Activity [19]: <4 HAU/ml; Activity [20]: <4 HAU/ml; Activity [21]: <4 HAU/ml; T [22]: >39.5 °C; Activity [23]: 12 HAU/ml; Activity [24]: <4 HAU/ml; Activity [25]: -20.1%; Activity [26]: <4 HAU/ml; Activity [27]: -22.2%
